What was measured:
MDA-MB-231 [1] = assay: Cytotoxicity against cisplatin resistant human MDA-MB-231 cells after 72 hrs by MTT assay; format: functional, cell-based; settings: MDA-MB-231, 72 h
CAL-27 [2] = assay: Potentiation of cisplatin-induced toxicity in cisplatin resistant human CAL27 cells at 1 uM pretreated for 48 hrs followed by cisplatin treatment by MTT assay; format: functional
How it was run: (§1)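 Resistant sublines pretreated 48 h with 1 μM HDAC inhibitor, then cisplatin over a concentration range for 72 h; MTT viability read at 544/690 nm. Cisplatin IC50 from four-parameter logistic fit of pooled data (≥3 experiments, triplicate); shift factor = IC50 of cisplatin alone divided by IC50 of the combination.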

MDA-MB-231 [3] = assay: Cytotoxicity against cisplatin sensitive human MDA-MB-231 cells after 72 hrs by MTT assay; format: functional, cell-based
How it was run: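 MDA-MB-231 (parental), 10 000 cells/well, in DMEM with 15% FCS at 37 °C, 5% CO2. Compounds added 24 h after seeding for 72 h. MTT (5 mg/mL in PBS) was added, formazan dissolved in DMSO, absorbance read at 544 and 690 nm. IC50 from four-parameter logistic fit of ≥3 experiments in triplicate.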

CAL-27 [4] = assay: Potentiation of 2.5 uM cisplatin-induced toxicity in 1 uM cisplatin resistant human CAL27 cells at 1 uM pretreated for 48 hrs followed by 1 uM cisplatin treatment by MTT assay; format: functional
CAL-27 [5] = assay: Potentiation of 1 uM cisplatin-induced toxicity in 1 uM cisplatin resistant human CAL27 cells at 0.25 uM pretreated for 48 hrs followed by 1 uM cisplatin treatment by MTT assay; format: functional
KYSE-510 [6] = assay: Potentiation of 8 uM cisplatin-induced toxicity in 0.5 uM cisplatin resistant human KYSE-510 cells at 1 uM pretreated for 48 hrs followed by 0.5 uM cisplatin treatment by MTT assay; format: functional
KYSE-510 [7] = assay: Potentiation of 1 uM cisplatin-induced toxicity in 0.5 uM cisplatin resistant human KYSE-510 cells at 1.5 uM pretreated for 48 hrs followed by 0.5 uM cisplatin treatment by MTT assay; format: functional
A2780 [8] = assay: Potentiation of cisplatin-induced toxicity in cisplatin resistant human A2780 cells at 1 uM pretreated for 48 hrs followed by cisplatin treatment by MTT assay; format: functional; how it was run: as §1
MDA-MB-231 [9] = assay: Potentiation of 25 uM cisplatin-induced toxicity in 1 uM cisplatin resistant human MDA-MB-231 cells at 1 uM pretreated for 48 hrs followed by 1 uM cisplatin treatment by MTT assay; format: functional
CAL-27 [10] = assay: Potentiation of 2.5 uM cisplatin-induced toxicity in 1 uM cisplatin resistant human CAL27 cells at 0.25 uM pretreated for 48 hrs followed by 1 uM cisplatin treatment by MTT assay; format: functional
Histone deacetylase 1 = Histone deacetylase 1 (Homo sapiens, UniProt Q13547); assay: Inhibition of human HDAC1 by fluorescence assay
MDA-MB-231 [11] = assay: Potentiation of 5 uM cisplatin-induced toxicity in 1 uM cisplatin resistant human MDA-MB-231 cells at 0.5 uM pretreated for 48 hrs followed by 1 uM cisplatin treatment by MTT assay; format: functional
MDA-MB-231 [12] = assay: Potentiation of […] cisplatin-induced toxicity in 1 uM cisplatin resistant human MDA-MB-231 cells at 1.5 uM pretreated for 48 hrs followed by 1 uM cisplatin treatment by MTT assay; format: functional
Histone deacetylase [13] = assay: Inhibition of HDAC in cisplatin sensitive human MDA-MB-231 cells after 18 hrs by fluorescence assay; format: cell-based
KYSE-510 [14] = assay: Potentiation of 0.5 uM cisplatin-induced toxicity in 0.5 uM cisplatin resistant human KYSE-510 cells at 1.5 uM pretreated for 48 hrs followed by 0.5 uM cisplatin treatment by MTT assay; format: functional
Histone deacetylase [15] = assay: Inhibition of HDAC in cisplatin resistant human KYSE-510 cells after 18 hrs by fluorescence assay; format: cell-based
A2780 [16] = assay: Potentiation of 1 uM cisplatin-induced toxicity in 5 uM cisplatin resistant human A2780 cells at 0.5 uM pretreated for 48 hrs followed by 5 uM cisplatin treatment by MTT assay; format: functional
KYSE-510 [17] = assay: Potentiation of 0.75 uM cisplatin-induced toxicity in 0.5 uM cisplatin resistant human KYSE-510 cells at 0.5 uM pretreated for 48 hrs followed by 0.5 uM cisplatin treatment by MTT assay; format: functional
How it was run: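 Cisplatin-resistant Kyse510 CisR (derived by weekly cycles of cisplatin over 24−30 weeks), grown in RPMI 1640 with 10% FCS at 37 °C, 5% CO₂. Test agent added 48 h before cisplatin, then 72 h further incubation. Viability by MTT (read at 544/690 nm) relative to untreated control wells. Combination index by Chou−Talalay method. Mean of three experiments.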

MDA-MB-231 [18] = assay: Potentiation of […] cisplatin-induced toxicity in 1 uM cisplatin resistant human MDA-MB-231 cells at 1 uM pretreated for 48 hrs followed by 1 uM cisplatin treatment by MTT assay; format: functional
MDA-MB-231 [19] = assay: Potentiation of 5 uM cisplatin-induced toxicity in 1 uM cisplatin resistant human MDA-MB-231 cells at 0.25 uM pretreated for 48 hrs followed by 1 uM cisplatin treatment by MTT assay; format: functional
KYSE-510 [20] = assay: Potentiation of 0.5 uM cisplatin-induced toxicity in 0.5 uM cisplatin resistant human KYSE-510 cells at 1 uM pretreated for 48 hrs followed by 0.5 uM cisplatin treatment by MTT assay; format: functional
MDA-MB-231 [21] = assay: Potentiation of 5 uM cisplatin-induced toxicity in 1 uM cisplatin resistant human MDA-MB-231 cells at 1 uM pretreated for 48 hrs followed by 1 uM cisplatin treatment by MTT assay; format: functional
MDA-MB-231 [22] = assay: Potentiation of 25 uM cisplatin-induced toxicity in 1 uM cisplatin resistant human MDA-MB-231 cells at 1.5 uM pretreated for 48 hrs followed by 1 uM cisplatin treatment by MTT assay; format: functional
A2780 [23] = assay: Potentiation of 5 uM cisplatin-induced toxicity in 5 uM cisplatin resistant human A2780 cells at 0.5 uM pretreated for 48 hrs followed by 5 uM cisplatin treatment by MTT assay; format: functional
MDA-MB-231 [24] = assay: Potentiation of 5 uM cisplatin-induced toxicity in 1 uM cisplatin resistant human MDA-MB-231 cells at 1.5 uM pretreated for 48 hrs followed by 1 uM cisplatin treatment by MTT assay; format: functional
A2780 [25] = assay: Potentiation of 5 uM cisplatin-induced toxicity in 5 uM cisplatin resistant human A2780 cells at 1 uM pretreated for 48 hrs followed by 5 uM cisplatin treatment by MTT assay; format: functional

Histone deacetylase 1, sequence (Q13547 whole entry): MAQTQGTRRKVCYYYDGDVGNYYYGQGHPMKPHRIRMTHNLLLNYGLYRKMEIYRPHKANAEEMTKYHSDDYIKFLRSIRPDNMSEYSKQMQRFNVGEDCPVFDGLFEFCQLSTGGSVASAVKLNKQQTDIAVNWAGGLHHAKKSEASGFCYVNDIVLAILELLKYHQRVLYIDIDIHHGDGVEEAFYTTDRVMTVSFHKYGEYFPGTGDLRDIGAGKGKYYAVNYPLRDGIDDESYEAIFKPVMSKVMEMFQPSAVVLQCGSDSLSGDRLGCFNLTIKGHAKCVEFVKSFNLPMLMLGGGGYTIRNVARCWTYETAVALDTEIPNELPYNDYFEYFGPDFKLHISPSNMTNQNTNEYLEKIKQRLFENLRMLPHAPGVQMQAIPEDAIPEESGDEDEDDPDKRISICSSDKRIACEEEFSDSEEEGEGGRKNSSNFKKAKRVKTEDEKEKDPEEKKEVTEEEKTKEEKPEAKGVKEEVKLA

Cc1cc(C)cc(C(=O)NOCCCCCC(=O)NO)c1
IC50 (MDA-MB-231 [1]): 1680 nM | Activity (CAL-27 [2]): Dose-dependent effect | fold change (FC) (CAL-27 [2]): 21.6 | Activity (MDA-MB-231 [3]): Dose-dependent effect | IC50 (MDA-MB-231 [3]; MDA-MB-231, 72 h): 1370 nM | Activity (CAL-27 [4]): Dose-dependent effect | fractional inhibitory concentration index (FICI) (CAL-27 [4]): 0.38 | Activity (CAL-27 [5]): Dose-dependent effect | fractional inhibitory concentration index (FICI) (CAL-27 [5]): <0.2 | Activity (KYSE-510 [6]): Dose-dependent effect | fractional inhibitory concentration index (FICI) (KYSE-510 [6]): 0.18 | Activity (KYSE-510 [7]): Dose-dependent effect | fractional inhibitory concentration index (FICI) (KYSE-510 [7]): 0.05 | Activity (A2780 [8]): Dose-dependent effect | fold change (FC) (A2780 [8]): 4.02 | Activity (MDA-MB-231 [9]): Dose-dependent effect | fractional inhibitory concentration index (FICI) (MDA-MB-231 [9]): 0.72 | Activity (CAL-27 [10]): Dose-dependent effect | IC50 (Histone deacetylase 1): 320 nM | Activity (MDA-MB-231 [11]): Dose-dependent effect | fractional inhibitory concentration index (FICI) (MDA-MB-231 [11]): <0.2 | Activity (MDA-MB-231 [12]): Dose-dependent effect | fractional inhibitory concentration index (FICI) (MDA-MB-231 [12]): 0.8 | IC50 (Histone deacetylase [13]): 460 nM | Activity (KYSE-510 [14]): Dose-dependent effect | fractional inhibitory concentration index (FICI) (KYSE-510 [14]): 0.06 | IC50 (Histone deacetylase [15]): 350 nM | Activity (A2780 [16]): Dose-dependent effect | fractional inhibitory concentration index (FICI) (A2780 [16]): 0.85 | Activity (KYSE-510 [17]): Dose-dependent effect | fractional inhibitory concentration index (FICI) (KYSE-510 [17]): 0.07 | Activity (MDA-MB-231 [18]): Dose-dependent effect | fractional inhibitory concentration index (FICI) (MDA-MB-231 [18]): 0.75 | Activity (MDA-MB-231 [19]): Dose-dependent effect | fractional inhibitory concentration index (FICI) (MDA-MB-231 [19]): <0.2 | Activity (KYSE-510 [20]): Dose-dependent effect | fractional inhibitory concentration index (FICI) (KYSE-510 [20]): 0.08 | Activity (MDA-MB-231 [21]): Dose-dependent effect | Activity (MDA-MB-231 [22]): Dose-dependent effect | fractional inhibitory concentration index (FICI) (MDA-MB-231 [22]): 0.73 | Activity (A2780 [23]): Dose-dependent effect | fractional inhibitory concentration index (FICI) (A2780 [23]): 0.73 | Activity (MDA-MB-231 [24]): Dose-dependent effect | fractional inhibitory concentration index (FICI) (MDA-MB-231 [24]): <0.2 | Activity (A2780 [25]): Dose-dependent effect | fractional inhibitory concentration index (FICI) (A2780 [25]): 0.64

— ChEMBL document CHEMBL2311425, “Histone deacetylase (HDAC) inhibitors with a novel connecting unit linker region reveal a selectivity profile for HDAC4 and HDAC5 with improved activity against chemoresistant cancer cells” (J Med Chem, 2013)
